Consider 13 compounds from ChEMBL document CHEMBL1132451, “Evaluation and biological properties of reactive ligands for the mapping of the glycine site on the N-methyl-D-aspartate (NMDA) receptor” (J Med Chem, 1999).

pIC50, pKi: −log10 of the molar value.

Assay [1] deals with Glutamate NMDA receptor; Grin1/Grin2b (Rattus norvegicus, UniProt P35439+Q00960). Kind of assay: Antagonistic activity for suppression of membrane current response elicited by fixed concentration of glycine and glutamate in Xenopus oocyte expressing N-methyl-D-aspartate glutamate receptor 1/2B. It counts as functional. The method in brief:
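Xenopus oocytes expressing cloned NR1A/NR2B, superfused with frog's Ringer (10 mM HEPES, 115 mM NaCl, 0.9 mM CaCl2, 1 mM KCl, pH 7.2) containing 1 μM glycine plus 100 μM glutamate, with increasing antagonist. Washes of 4–6 min between stimulations. IC50 from five-point concentration-inhibition curves, sigmoidal fit, assuming competitive inhibition. Mean (SE) of ≥3 experiments.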

For assay [2], the target named is Glutamate receptor ionotropic, NMDA 1 (Rattus norvegicus, UniProt P35439). Kind of assay: Displacement of [3H]-5-7 dichlorokynurenic acid ([3H]- DCKA) from N-methyl-D-aspartate glutamate receptor glycine site of rat brain membrane homogenate. It counts as tissue-based. The method in brief:
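Rat brain membranes kept at -80 °C, thawed, washed in HEPES-KOH 50 mM pH 7.5. About 0.1 mg protein incubated 30 min at 4 °C with 20 nM [3H]-DCKA and increasing probe; nonspecific binding with 1 mM glycine. Filtration, then scintillation counting. Logistic fit; Ki by Cheng-Prusoff (KD 35 nM). Mean (SE) of ≥3 experiments.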
On the technique in general: Displacement assays read how much labelled ligand stays bound in the presence of the test substance.

Chain of Glutamate NMDA receptor; Grin1/Grin2b (Q00960 whole entry, other chains not shown, the tested form may be a part): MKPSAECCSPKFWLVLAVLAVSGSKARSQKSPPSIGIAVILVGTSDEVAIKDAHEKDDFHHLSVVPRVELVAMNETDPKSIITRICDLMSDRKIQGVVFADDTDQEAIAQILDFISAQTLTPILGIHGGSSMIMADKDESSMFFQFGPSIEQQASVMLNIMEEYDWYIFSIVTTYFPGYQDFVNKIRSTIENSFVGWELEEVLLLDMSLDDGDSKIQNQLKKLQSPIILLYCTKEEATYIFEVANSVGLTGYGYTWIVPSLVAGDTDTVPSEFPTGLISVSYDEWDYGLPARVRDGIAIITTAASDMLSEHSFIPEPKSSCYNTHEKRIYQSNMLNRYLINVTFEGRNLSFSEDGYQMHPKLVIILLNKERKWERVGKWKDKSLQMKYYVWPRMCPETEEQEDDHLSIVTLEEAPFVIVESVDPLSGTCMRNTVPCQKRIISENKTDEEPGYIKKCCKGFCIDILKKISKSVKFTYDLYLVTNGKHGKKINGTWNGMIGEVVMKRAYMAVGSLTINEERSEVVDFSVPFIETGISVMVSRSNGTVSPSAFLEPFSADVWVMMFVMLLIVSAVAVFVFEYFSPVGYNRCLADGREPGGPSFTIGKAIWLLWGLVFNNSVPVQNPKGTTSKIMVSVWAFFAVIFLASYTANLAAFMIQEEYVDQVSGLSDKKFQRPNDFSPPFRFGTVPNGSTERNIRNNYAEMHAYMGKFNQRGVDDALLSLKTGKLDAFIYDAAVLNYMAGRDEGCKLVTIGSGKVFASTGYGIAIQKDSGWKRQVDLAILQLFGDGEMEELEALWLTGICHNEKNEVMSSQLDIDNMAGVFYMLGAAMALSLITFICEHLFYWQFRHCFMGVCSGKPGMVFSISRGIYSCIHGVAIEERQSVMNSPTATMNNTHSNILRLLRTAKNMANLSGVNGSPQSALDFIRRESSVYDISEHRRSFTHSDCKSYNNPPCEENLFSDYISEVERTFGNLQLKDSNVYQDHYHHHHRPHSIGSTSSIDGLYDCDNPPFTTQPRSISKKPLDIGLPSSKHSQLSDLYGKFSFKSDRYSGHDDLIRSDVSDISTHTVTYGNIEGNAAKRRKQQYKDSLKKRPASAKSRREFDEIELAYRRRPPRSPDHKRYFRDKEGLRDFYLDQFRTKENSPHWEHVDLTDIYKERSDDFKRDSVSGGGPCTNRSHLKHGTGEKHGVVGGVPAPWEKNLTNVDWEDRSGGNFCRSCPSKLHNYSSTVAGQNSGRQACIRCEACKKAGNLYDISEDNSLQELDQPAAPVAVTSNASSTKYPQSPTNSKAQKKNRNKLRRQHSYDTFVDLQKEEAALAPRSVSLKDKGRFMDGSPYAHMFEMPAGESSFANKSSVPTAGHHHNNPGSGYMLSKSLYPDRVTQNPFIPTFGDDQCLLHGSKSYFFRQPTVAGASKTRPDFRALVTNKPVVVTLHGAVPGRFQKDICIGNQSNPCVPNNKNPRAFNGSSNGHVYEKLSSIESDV

One may read the pIC50 as −log10 of the IC50, conventionally taken in molar units. The pKi is the negative decadic logarithm of the Ki, by convention in mol/L. A low value points to a large Ki. In the case of `O=C(CCl)Nc1c(-c2cccc(Oc3ccccc3)c2)c(=O)[nH]c2cc(Cl)ccc12`, in assay [1], the negative-log IC50 (pIC50) was less than 4.00. This compound gave a pKi in assay [2] of 6.67. Take `O=C(Oc1c(-c2cccc(Oc3ccccc3)c2)c(=O)[nH]c2cc(Cl)ccc12)c1ccc(S(=O)(=O)F)cc1`: in assay [1], the negative-log IC50 (pIC50) is 5.62. Further, the negative-log Ki (pKi) in assay [2] is 7.62. For `O=C(CCl)Nc1ccc2c(O)c(-c3cccc(Oc4ccccc4)c3)c(=O)[nH]c2c1` the same measures were 4.42 and 6.56.

Regarding `O=C(CCl)Nc1cccc(-c2c(O)c3ccc(Cl)cc3[nH]c2=O)c1`, the pIC50 in assay [1] is 6.81. The negative-log Ki (pKi) in assay [2] was 7.38. In the same order, the values of `O=C(CCl)Nc1cccc(Oc2cccc(-c3c(O)nc4cc(Cl)ccc4c3O)c2)c1` are 7.41 and 7.86. Consider `N#[N+]c1ccc2c(O)c(-c3cccc(Oc4ccccc4)c3)c(O)nc2c1`, for which, in assay [2], the negative logarithm of the Ki (pKi) is less than 6.00.

`O=c1[nH]c2cc(Cl)ccc2c(O)c1-c1cccc(N=C=S)c1`: in assay [1], the negative-log IC50 (pIC50) was 6.70. In assay [2], this compound gave a negative-log Ki (pKi) of 7.32. In the same order, the values of `O=C(CCl)Nc1ccccc1Oc1cccc(-c2c(O)nc3cc(Cl)ccc3c2O)c1` are 7.62 and 8.15. In the same order, the values of `O=C(CCl)Nc1ccc2c(OC(=O)CCl)c(-c3cccc(Oc4ccccc4)c3)c(=O)[nH]c2c1` are 4.20 and 6.37. For the compound `O=c1[nH]c2cc(Cl)ccc2c(O)c1-c1cccc(Oc2ccccc2)c1`, the pIC50 in assay [1] was 7.74. Further, the pKi in assay [2] is 7.85. For `O=c1[nH]c2cc(Cl)ccc2c(O)c1-c1cccc(NCCS(=O)(=O)F)c1` the same measures were 6.47 and 7.62. In the same order, the values of `O=c1[nH]c2cc(Cl)ccc2c(O)c1-c1cccc(Oc2ccccc2NCCS(=O)(=O)F)c1` are 7.49 and 7.57.

Regarding `O=c1[nH]c2cc(N=C=S)ccc2c(O)c1-c1cccc(Oc2ccccc2)c1`, in assay [1], the pIC50 is 4.62. Also, the negative-log Ki (pKi) in assay [2] is 7.19.
